Legend:
[1] = Growth inhibition of aerobic chinese hamster ovary fibroblast AA8 cell line using an exposure time of 18 hours; type: functional, cell-based; conditions: Cricetulus griseus, CHO-AA8, 18 h
In short: (§1)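 Log-phase CHO monolayers in 96-well trays seeded at 200 (AA8; text prints "A48") or 300 (UV4) cells/well in Alpha MEM + 10% FCS, grown 24 h, then exposed aerobically 18 h to five 2-fold serial dilutions in duplicate.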

[2] = Growth inhibition of aerobic chinese hamster ovary fibroblast UV4 cells using an exposure time of 18 hours; type: functional, cell-based; conditions: Cricetulus griseus, UV4, 18 h; in short: as §1
[3] = organism: Cricetulus griseus; assay: Hypersensitivity factor was defined as the ratio of IC50(AA8) to IC50(UV4); type: functional
[4] = Hypoxic selectivity was measured as product of concentration and exposure time needed to reduce cell survival to 10% of control using UV4 cells at 10e6 /mL in the clonogenic assay; type: functional, Cricetulus griseus
In short: (§2)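 Magnetically stirred 10-mL suspensions of late-log UV4 cells (10^6/mL), gassed continuously with 5% CO2 in air or N2. Cells and drug in medium pre-equilibrated 60 min under that gas before mixing. Samples removed periodically up to 8 h for clonogenic survival. CT10 = concentration (μM) × time (h) for 10% survival; ratio = CT10(air)/CT10(N2), using concentrations giving similar kill rates.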

[5] = CT10 ratio defined as ratio of CT10 (air) to that of CT10 (nitrogen)); type: functional; in short: as §2

Compound: O=C(c1cc(N(CCO)CCO)c([N+](=O)[O-])cc1[N+](=O)[O-])N1CCOCC1
- IC50 [1]: 2950 µM
- IC50 [2]: 2600 µM
- HF [3]: 1.1

Compound: O=C(c1cc(N(CCCl)CCCl)ccc1[N+](=O)[O-])N1CCOCC1
- IC50 [1]: 243 µM
- IC50 [2]: 15 µM
- CT10 [4]: 450 µM·h
- CT10 ratio [5]: 1 air/N2
- HF [3]: 19

Compound: O=C(c1cc([N+](=O)[O-])ccc1N(CCO)CCO)N1CCOCC1
- IC50 [1]: 10400 µM
- IC50 [2]: 8400 µM
- HF [3]: 1.3

Compound: O=[N+]([O-])c1ccc(N(CCO)CCO)cc1
- IC50 [1]: 3200 µM
- IC50 [2]: 2950 µM
- HF [3]: 1.1

Compound: O=C(c1cc(N2CC2)c([N+](=O)[O-])cc1[N+](=O)[O-])N1CCOCC1
- IC50 [1]: 690 µM
- IC50 [2]: 2.7 µM
- CT10 [4]: 50 µM·h
- CT10 ratio [5]: 1.7 air/N2
- HF [3]: 330

Compound: CN(C)CCNC(=O)c1cc(N(CCO)CCO)ccc1[N+](=O)[O-]
- IC50 [1]: 13200 µM
- IC50 [2]: 8000 µM
- CT10 [4]: 11300 µM·h
- CT10 ratio [5]: 0.95 air/N2
- HF [3]: 1.6

Compound: CN(C)CCNC(=O)c1cccc(N(CCCl)CCCl)c1
- IC50 [1]: 11 µM
- IC50 [2]: 0.27 µM
- HF [3]: 44

Compound: CN(C)CCNC(=O)c1cc([N+](=O)[O-])ccc1N(CCO)CCO
- IC50 [1]: 6700 µM
- IC50 [2]: 4000 µM
- HF [3]: 1.1

Compound: NC(=O)c1cc(N(CCO)CCO)c([N+](=O)[O-])cc1[N+](=O)[O-]
- IC50 [1]: 6200 µM
- IC50 [2]: 5900 µM
- CT10 [4]: >35000 µM·h
- HF [3]: 1.1

Compound: CN(C)CCNC(=O)c1cc(N(CCCl)CCCl)c([N+](=O)[O-])cc1[N+](=O)[O-]
- IC50 [1]: 260 µM
- IC50 [2]: 68 µM
- CT10 [4]: 1080 µM·h
- CT10 ratio [5]: 70 air/N2
- HF [3]: 4.2

Compound: NC(=O)c1cc(N2CC2)c([N+](=O)[O-])cc1[N+](=O)[O-] [TRETAZICAR]
- IC50 [1]: 560 µM
- IC50 [2]: 11.7 µM
- CT10 ratio [5]: 3.6 air/N2
- HF [3]: 50

Compound: CN(C)CCNC(=O)c1cc(N(CCCl)CCCl)ccc1[N+](=O)[O-]
- IC50 [1]: 1140 µM
- IC50 [2]: 72 µM
- CT10 [4]: 465 µM·h
- CT10 ratio [5]: 2.3 air/N2
- HF [3]: 12

Compound: CN(C)CCNC(=O)c1cc(N(CCO)CCO)c([N+](=O)[O-])cc1[N+](=O)[O-]
- IC50 [1]: 4110 µM
- IC50 [2]: 3100 µM
- HF [3]: 1.4

Compound: O=C(c1cc(N(CCCl)CCCl)c([N+](=O)[O-])cc1[N+](=O)[O-])N1CCOCC1
- IC50 [1]: 260 µM
- IC50 [2]: 12 µM
- CT10 [4]: 156 µM·h
- CT10 ratio [5]: 1.3 air/N2
- HF [3]: 23

Compound: CN(C)CCNC(=O)c1cc([N+](=O)[O-])ccc1N(CCCl)CCCl
- IC50 [1]: 208 µM
- IC50 [2]: 5.7 µM
- CT10 [4]: 78 µM·h
- CT10 ratio [5]: 1.5 air/N2
- HF [3]: 40

Compound: O=C(c1cc(N(CCO)CCO)ccc1[N+](=O)[O-])N1CCOCC1
- IC50 [1]: 11200 µM
- IC50 [2]: 9200 µM
- HF [3]: 1

Compound: O=C(c1cc([N+](=O)[O-])ccc1N(CCCl)CCCl)N1CCOCC1
- IC50 [1]: > 500 µM
- IC50 [2]: 68 µM
- CT10 [4]: 2325 µM·h
- CT10 ratio [5]: 1.15 air/N2
- HF [3]: > 7

Compound: NC(=O)c1cc(N(CCCl)CCCl)c([N+](=O)[O-])cc1[N+](=O)[O-]
- IC50 [1]: 470 µM
- IC50 [2]: 108 µM
- CT10 [4]: 2700 µM·h
- CT10 ratio [5]: 60 air/N2
- HF [3]: 6.8

Compound: O=[N+]([O-])c1ccc(N(CCO)CCO)c([N+](=O)[O-])c1
- IC50 [1]: 295 µM
- IC50 [2]: 280 µM
- HF [3]: 0.9

Source: ChEMBL document CHEMBL1125539 (J Med Chem, 1992)
